What all share (format): biochemical
In one experiment the target is hCA I (Homo sapiens, UniProt P00915). Nature of the experiment: hCA I esterase activity inhibition assay. To be noted: for fold increase of hCA I inhibition relative to complex 2: ratio of Ki values, versus complex 2.
For a further experiment, the target named is hCA II (Homo sapiens, UniProt P00918). Nature of the experiment: hCA II esterase activity inhibition assay. The gist of the method: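 hCA II purified from expired human erythrocytes by Sepharose-4B-L-tyrosine-sulfanilamide affinity chromatography; purity checked by SDS-PAGE; protein quantified against a bovine serum albumin standard. Esterase activity followed spectrophotometrically as p-nitrophenylacetate hydrolysis to p-nitrophenolate, absorbance change at 348 nm over 3 min at 25 °C. Inhibitor and substrate concentrations varied; IC50 and Ki derived, inhibition type from Lineweaver-Burk plots.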

For a further experiment, the target named is AChE (Electrophorus electricus, UniProt O42275). Nature of the experiment: biochemical.
AChE, sequence (O42275 24-633): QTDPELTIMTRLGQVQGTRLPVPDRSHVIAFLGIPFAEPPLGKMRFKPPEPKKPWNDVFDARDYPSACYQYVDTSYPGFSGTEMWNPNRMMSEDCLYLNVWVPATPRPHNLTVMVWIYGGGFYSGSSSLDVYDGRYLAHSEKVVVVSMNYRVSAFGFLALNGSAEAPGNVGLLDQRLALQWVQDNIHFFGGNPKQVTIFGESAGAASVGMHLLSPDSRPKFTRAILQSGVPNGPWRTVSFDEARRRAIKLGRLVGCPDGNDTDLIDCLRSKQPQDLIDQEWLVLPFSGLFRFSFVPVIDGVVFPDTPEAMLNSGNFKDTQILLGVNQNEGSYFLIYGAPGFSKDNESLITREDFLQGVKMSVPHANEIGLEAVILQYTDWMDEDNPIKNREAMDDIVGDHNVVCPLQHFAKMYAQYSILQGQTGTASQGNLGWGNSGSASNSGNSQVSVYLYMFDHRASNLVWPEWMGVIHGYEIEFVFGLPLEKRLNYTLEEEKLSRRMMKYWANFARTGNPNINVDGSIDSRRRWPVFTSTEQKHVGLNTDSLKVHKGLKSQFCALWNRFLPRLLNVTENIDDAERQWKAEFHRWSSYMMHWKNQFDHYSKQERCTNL
[1] abbreviates: read-out: Ki hCA I, Lineweaver-Burk, hCA I from human erythrocytes.
Where [2] appears, read: read-out: Ki hCA II, Lineweaver-Burk, hCA II from human erythrocytes.

Where “and” joins values, the source holds several entries; their conditions need not be identical. Identical values can stand only once. Like-named read-outs stand apart in the source and are kept apart here.

hCA I, sequence (P00915 whole entry): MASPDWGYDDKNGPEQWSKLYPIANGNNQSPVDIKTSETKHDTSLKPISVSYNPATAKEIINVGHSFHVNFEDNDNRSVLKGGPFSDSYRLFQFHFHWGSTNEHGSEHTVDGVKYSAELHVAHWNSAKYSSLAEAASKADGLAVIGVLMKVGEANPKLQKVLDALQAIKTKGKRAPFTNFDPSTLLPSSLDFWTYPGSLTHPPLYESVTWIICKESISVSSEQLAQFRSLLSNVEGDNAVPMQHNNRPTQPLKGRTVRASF

Regarding “dibromo[1,3-dibenzylbenzimidazol-2-ylidene]triphenylphosphine palladium(II) [Complex 5]”, the inhibition constant (Ki) (commonly the equilibrium dissociation constant of an inhibitor or competing ligand from its target) on hCA I (setting [1]) was 40.3 ± 2 nM; on hCA II (setting [2]), 15 nM and 15.3 nM; at AChE (read-out: Ki AChE, Lineweaver-Burk, AChE from Electrophorus electricus) it was 23.1 ± 2.6 nM.
With “dibromo[1,3-dibenzylbenzimidazol-2-ylidene]morpholinepalladium(II) [Complex 6]”, the Ki at hCA I (setting [1]) was 16.9 ± 0.3 nM; on hCA II (setting [2]), 12 nM and 12.1 nM.
Regarding “dibromo[1,3-dibenzylbenzimidazol-2-ylidene]pyridinepalladium(II) [Complex 2]”, on hCA I (setting [1]), the inhibition constant (Ki) is 28.4 ± 1.2 nM. On hCA II (setting [2]), the Ki worked out at 8.3 ± 1.8 nM. For the same compound, at AChE, the “fold more effective AChE inhibition than donepezil” value is reported as 1.49 fold and the “fold more effective AChE inhibition than tacrine” value worked out at 1.76 fold.
Turning to “dibromo[1,3-dibenzylbenzimidazol-2-ylidene]-3-chloropyridinepalladium(II) [Complex 3]”, the “fold increase of hCA I inhibition relative to complex 2” value on hCA I is given as 2.83 fold. Moreover, the inhibitory constant (Ki) was found to be 10 ± 1.4 nM at hCA I (setting [1]) and 7.7 ± 0.6 nM on hCA II (setting [2]).
On to `c1ccc(Cn2c[n+](Cc3ccccc3)c3ccccc32)cc1` [Compound 1, 1,3-dibenzylbenzimidazolium chloride], for which the results for the half-maximal inhibitory concentration (IC50) against hCA I, against hCA II and against AChE were 116 nM, 69.3 nM and 86.6 nM, respectively. For the same compound, the Ki on hCA I was 68.5 ± 11.5 nM; at hCA II, 49.3 ± 6.5 nM; at AChE, 64 nM and 64.1 nM.
As for “dibromo[1,3-dibenzylbenzimidazol-2-ylidene]-2-aminopyridinepalladium(II) [Complex 4]”, the “fold increase of hCA I inhibition relative to complex 2” value at hCA I was 2.83 fold. Moreover, the results for the Ki at hCA I (setting [1]) and at hCA II (setting [2]) were 18.1 ± 3 nM and 19.7 ± 1.9 nM, respectively.

These data come from publication PMC9520214 (Heliyon, 2022).
